Bioassay records as filed in PubChem BioAssay.
This is a sample that favours compounds with a hit; in the whole collection about 1.8% have one here.
TRAIL sens C8 = caspase-8 TRAIL sensitization. NB7+C8 cells + TRAIL, ATPlite viability luminescence. inhibition (viability loss, TRAIL sensitization), % at 10 µM. 360,000 tested, 1% active. AID 624354;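 active means compounds causing at least 50% loss of cell viability in the single-dose screen, relative to plate controls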
PPC-1+TRAIL kill = compounds killing PPC-1 cancer cells with TRAIL present (potentiator screen, no TRAIL-free arm). PPC-1 cells + TRAIL, ATPLite viability luminescence. cell killing (% activity), % at 4 µM or 5 µM. 220,000 tested, 0.41% active;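 active means cell killing above 50% in the first pass at 4 µM, then a duplicate retest at 5 µM averaging 50% or more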;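 further: plate controls were cells with TRAIL plus DMSO for no effect and medium-only wells lacking cells for full effect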
FLuc act counter = affects firefly luciferase, flagging false hits in luciferase stimulation screens. AID 1027. activation factor at 10 µM. ATPlite luciferase biochemical, luminescence, 10 min; 0 = ATP-free wells, 1 = DMSO control. P08659. 200,000 tested, under 10 active;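 active means luciferase activation factor, scaled between plate controls, of at least 2 with compound at 10 µM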
Target sequence (P08659 whole entry, looked up): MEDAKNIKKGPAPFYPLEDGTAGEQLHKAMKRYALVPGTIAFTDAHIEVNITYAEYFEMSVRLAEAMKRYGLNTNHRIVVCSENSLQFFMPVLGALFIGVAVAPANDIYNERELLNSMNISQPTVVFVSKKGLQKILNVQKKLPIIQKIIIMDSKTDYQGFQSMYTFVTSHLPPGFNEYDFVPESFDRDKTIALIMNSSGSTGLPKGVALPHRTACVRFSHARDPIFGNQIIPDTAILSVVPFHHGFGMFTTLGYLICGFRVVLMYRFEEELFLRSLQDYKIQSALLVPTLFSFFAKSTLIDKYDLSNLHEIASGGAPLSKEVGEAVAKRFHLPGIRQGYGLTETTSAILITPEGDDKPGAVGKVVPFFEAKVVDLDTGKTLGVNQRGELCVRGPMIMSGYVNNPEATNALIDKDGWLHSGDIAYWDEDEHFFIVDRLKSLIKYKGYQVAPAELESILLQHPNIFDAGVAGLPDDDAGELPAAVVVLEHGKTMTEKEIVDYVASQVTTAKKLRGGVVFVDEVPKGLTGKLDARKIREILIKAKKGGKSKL
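Material: luciferase plus luciferin reagent, cell-free. Medium: PBS buffer for ATP. Also added: ATP substrate, dispensed from a 10.24 µM working solution in PBS. Doses: test compounds dosed from 2 mM stocks in 100% DMSO. Incubation: 10 min post-reagent at room temperature. Technique: light output (luminescence). Read-out basis: luminescence gain marking luciferase activators.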
MIN6 prolif-1 = induces beta-cell replication in MIN6 cells. 330,000 tested, 0.29% active. MIN6 cells proliferation, ATPlite luminescence, 48 h; cells starved in 0.2% serum; 100% = growth in 10% serum. AID 2380. proliferation, % at 10 µM;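 active means compounds whose signal lies at least 3.5 SD above the mean of all wells on their plate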;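 further: 0% = DMSO-treated cells in low-serum medium and 100% = 10% serum control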
FLuc inh counter = inhibits firefly luciferase, flagging false hits in luciferase inhibition screens. ATPLite firefly luciferase biochemical luminescence, 10 min. inhibition, % at 10 µM. 200,000 tested, 1.5% active. AID 1006;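 active means inhibition above about 50% when tested at 10 µM, limit read from the data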
iPSC survival up = enhancers of human iPSC single-cell survival. hiPSC single-cell survival, ATPlite luminescence; 100% = ROCK inhibitor wells, 0% = DMSO. survival enhancement, % at 20 µM. 360,000 tested, 0.044% active; in the data active means survival enhancement above about 18%;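 further: cells exposed to compounds for 16 hours before the ATP read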
MIN6 prolif-2 = confirmation of inducers of beta-cell replication in MIN6 cells | shares compounds with MIN6 prolif-1 | MIN6 beta-cell proliferation, ATPlite luminescence, 48 h; cells kept in 0.2% serum; scaled between 0.2% and 10% serum | proliferation increase, % at 50 µM | 920 tested, under 10 active | AID 463095;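 active means proliferation increase above 40% at any of the four tested concentrations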
* hit, by the source's call; nt = no result shown.

SMILES | TRAIL sens C8 | PPC-1+TRAIL kill | FLuc act counter | MIN6 prolif-1 | FLuc inh counter | iPSC survival up | MIN6 prolif-2
Cc1cc(C)cc(N(CC(=O)Nc2ccc(-c3nc4ccc(C)cc4s3)cc2)S(C)(=O)=O)c1 | 4 | 12 | 0.9 | -6 | 9 | 1 | nt
COCC(=O)OCC(=O)Nc1ccccc1-c1ccccc1 | -6 | -17 | 1.1 | -1 | -6 | -2 | nt
O=C1C=C(c2n[nH]nc2-c2ccccc2)C[C@@H](c2ccc(F)cc2)C1 | -6 | nt | nt | nt | nt | 2 | nt
CCOc1ccc2oc(C(=O)O)c(C)c2c1 | -11 | -3 | nt | -2 | nt | 0 | nt
COc1ccc(N2C(=O)CC(Cc3ccccc3)C2=O)cc1 (centres undefined) | -17 | 1 | 1.1 | 0 | -6 | -2 | nt
Cc1ccccc1C(=O)OCC(=O)NCC1COc2ccccc2O1 (centres undefined) | -7 | nt | nt | 12* | nt | 0 | -5
O=C(NCC(=O)N1CCCC(C(F)(F)F)C1)c1ccco1 (centres undefined) | 1 | nt | nt | 12* | nt | 2 | 1
Cc1ccc(-c2c(C#N)c(N)n(-c3ccccc3C)c(=O)c2C#N)cc1 | 7 | nt | nt | nt | nt | 1 | nt
CCOc1ccccc1/C=C/c1onc(C)c1S(=O)(=O)N1CCC(C(=O)N(CC)CC)CC1 | -18 | nt | nt | 4.8* | nt | 0 | -6
COc1cc(OC)cc(-c2nc(-c3cccs3)no2)c1 | -10 | 15 | 1 | 7.7* | 4 | 0 | 1
CCCC(=O)Nc1ccc2c(c1)nc(CCN1CCC(C)CC1)n2C | -4 | nt | nt | nt | nt | 0 | nt
COc1ccc(N(C(=O)c2snc(C(N)=O)c2N)C(CC(C)C)C(=O)NCC2CCCO2)cc1 (centres undefined) | 6 | nt | nt | 0 | nt | -1 | nt
CN(C)c1nc(N(C)C)nc(N(C#N)CCOc2ccccc2)n1 | 14 | 0 | 1 | 9.9* | -4 | 4 | -6
Fc1ccc(C(CNC(=S)NC2CCCCC2)N2CCOCC2)cc1 (centres undefined) | -2 | -2 | 1.1 | -1 | -7 | -1 | nt
Cc1cccc(-n2ncc3c(=O)[nH]c(SCC(=O)N4CC(=O)Nc5ccccc54)nc32)c1 | -7 | nt | nt | 11* | nt | -3 | 0
Cc1nonc1C1CCCN1Cc1nc(-c2ccccc2Cl)oc1C (centres undefined) | 13 | 11 | 1 | 2 | -5 | -1 | nt
CCn1c(SCC(=O)N/N=C/c2ccc(OC)c(OC)c2)nc2ccccc21 | 14 | 13 | 0.9 | 7.8* | 5 | 1 | 1
COc1ccc(S(=O)(=O)N2CCN(C(=O)Cc3cccs3)CC2)cc1 | -5 | 2 | 1 | -1 | -4 | 0 | nt
CCOC(=O)c1c(NC(=O)CC)sc(C(=O)NC2CCCC2)c1C | -20 | nt | nt | 8.1* | nt | 0 | -4
COC(=O)c1ccc(OC(=O)c2ccccn2)cc1 | -35 | 17 | 0.5 | 6.5* | 45 | -1 | 0
COc1ccccc1C(=O)NCCC(=O)NCCCSc1ccccc1 | 4 | nt | nt | 2 | nt | 0 | nt
COc1ccc(C(=O)CC(C#N)c2ccc3c(c2)OCO3)cc1OC (centres undefined) | -8 | nt | nt | nt | nt | 3 | nt
CC(C)CNC(=O)COC(=O)c1ccccc1SCC(=O)NCC(C)C | 12 | 25 | 1 | 7.8* | -3 | 0 | 2
Cn1c(=O)[nH]c(=O)c2c1nc1n2CCCN1CCc1ccccc1 | 4 | 7 | 1 | 7.2* | -2 | -1 | 3
COc1ccc(CNC(=O)[C@@H](C)NC(=O)C2CCN(C(=O)[C@@H](N)CCSC)CC2)cc1 | -17 | nt | nt | -3 | nt | 2 | nt
SMILES | TRAIL sens C8 | PPC-1+TRAIL kill | FLuc act counter | MIN6 prolif-1 | FLuc inh counter | iPSC survival up | MIN6 prolif-2
COC(=O)N1C(=O)[C@](CC(C)C)(c2ccccc2)N1C(=O)OC | 17 | nt | nt | nt | nt | -2 | nt
Cc1ccccc1S(=O)(=O)Cc1ccc(C(=O)N2CCN(c3ccccc3F)CC2)o1 | 17 | nt | nt | 1 | nt | 0 | nt
COc1ccc(-c2csc(C(O)c3ccc(F)c(F)c3)n2)cc1 (centres undefined) | 11 | nt | nt | nt | nt | 4 | nt
O=C(NCC1CCCO1)c1ccccc1OCc1ccc(Cl)cc1 (centres undefined) | 21 | nt | nt | 15* | nt | 1 | -4
O=C(NNC(=O)C1CC(c2cccnc2)=NO1)Nc1cccc(F)c1 (centres undefined) | 9 | -12 | 1 | 5.6* | 1 | -2 | 1
Cc1ccccc1NS(=O)(=O)c1ccc(C(=O)NCC(c2ccccc2)N(C)C)cc1 (centres undefined) | -15 | nt | nt | -2 | nt | 0 | nt
COCCn1c(SCC(=O)c2ccccc2)nc2ccccc2c1=O | -3 | 10 | 1.1 | 7.8* | -8 | 0 | -6
COc1cc2c(cc1OC)/C(=C/C(=O)c1ccc([N+](=O)[O-])c(C)c1)NCC2 | 1 | nt | nt | 11* | nt | 0 | 2
COc1ccccc1N1CC(C)(C)C(=O)N(C(=O)c2ccc(Cl)cc2)C1=S | 4 | 11 | nt | -4 | nt | -1 | nt
CC(C)CCNC(=O)CN1N=C(c2ccc(Cl)cc2)CCC1=O | -9 | nt | nt | 7.3* | nt | 3 | -2
O=[N+]([O-])c1ccc(N2CCOCC2)cc1SCc1ccco1 | -3 | 22 | 1 | 0.0* | 0 | 6 | 2
Cc1ccccc1CNC(=O)c1ccccc1N | 0 | 18 | 1.1 | 8.4* | -7 | -1 | -2
O=C(O)c1ccc(NC(=S)NC(=O)c2ccc(-c3ccccc3)cc2)cc1 | 11 | 8 | 0.7 | -1 | 29 | 0 | nt
COc1ccc(N2C(=O)CSC2c2ccccc2F)c(OC)c1 (centres undefined) | -16 | nt | nt | 0 | nt | 0 | nt
CCOC(=O)CNC(=O)CSc1nc(N(C)C)nc(N2CCOCC2)n1 | -9 | -2 | 1.1 | 5.5* | -9 | -2 | 3
Cn1c(=O)c2cn(-c3ccccc3)cc2n(C)c1=O | -5 | 3 | 1 | 5.4* | -2 | -4 | 1
COc1cccc(CC(=O)OCC(=O)c2cc(OC)c(OC)c(OC)c2)c1 | -18 | nt | nt | 0 | nt | 0 | nt
